Reference: ChEMBL document CHEMBL2046290, “Ureido-substituted sulfamates show potent carbonic anhydrase IX inhibitory and antiproliferative activities against breast cancer cell lines” (Bioorg Med Chem Lett, 2012)
Active and inactive are the calls of the source. No cut-off for these calls is given here.

Columns and labels:
MDA-MB-361 = experiment: Antiproliferative activity against human MDA-MB-361 cells at 100 uM after 5 days by SRB assay under normoxic condition; assay type: functional, cell-based
Procedure, shortened: (§1)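 Cells seeded at 1 × 10^3 per well, adhered 48 h, medium removed, then exposed to compound at 100 μM. After 5 days, growth measured by SRB: fixed with cold 25% TCA 1 h at 4 °C, stained with SRB in 1% acetic acid 30 min at room temperature, dye solubilised in 10 mM Tris pH 10.5, read at 540. Values expressed relative to untreated control (1.0).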

MCF7 [1] = experiment: Antiproliferative activity against human MCF7 cells after 5 days by SRB assay under hypoxic condition; assay type: functional, cell-based
Procedure, shortened: (§2)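 MCF7 seeded at 3 × 10^3 per well, adhered 48 h, then equilibrated 6 h at 0.5% O2 in a hypoxia station. Compounds added in hypoxic medium across 0.1–100 μM. After 5 days, proliferation measured by SRB: cold 25% TCA fixation 1 h at 4 °C, SRB in 1% acetic acid 30 min, solubilised in 10 mM Tris pH 10.5, read at 540.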

SK-BR-3 = experiment: Antiproliferative activity against human SKBR3 cells at 100 uM after 5 days by SRB assay under normoxic condition; assay type: functional, cell-based; procedure, shortened: as §1
MCF7 [2] = experiment: Antiproliferative activity against human MCF7 cells at 10 uM after 5 days by SRB assay under hypoxic condition; assay type: functional, cell-based; procedure, shortened: as §2
ZR-75-1 = experiment: Antiproliferative activity against human ZR-75-1 cells at 100 uM after 5 days by SRB assay under normoxic condition; assay type: functional, cell-based; procedure, shortened: as §1
MCF7 [3] = experiment: Antiproliferative activity against human MCF7 cells at 30 uM after 5 days by SRB assay under hypoxic condition; assay type: functional, cell-based; procedure, shortened: as §2
MCF-10A = experiment: Antiproliferative activity against human MCF10A cells at 100 uM after 5 days by SRB assay under normoxic condition; assay type: functional, cell-based; procedure, shortened: as §1
Carbonic anhydrase 9 = Carbonic anhydrase 9 (Homo sapiens, UniProt Q16790); experiment: Inhibition of human carbonic anhydrase 9 preincubated for 15 mins measured for 10 to 100 sec using phenol red indicator-based stopped flow assay
Procedure, shortened: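 In-house recombinant human enzyme; stopped-flow CO2 hydration at 1.7–17 mM CO2, with 0.2 mM phenol red read at 557 nm in 20 mM Hepes pH 7.5 and 20 mM Na2SO4. Inhibitor (diluted from 0.1 mM aqueous stock to 0.01 nM) preincubated with enzyme 15 min at room temperature. Initial rates taken over 10–100 s, uncatalysed rate subtracted. Ki by non-linear least squares, mean of at least three determinations.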

For `NS(=O)(=O)Oc1ccc(NC(=O)Nc2c(F)c(F)c(F)c(F)c2F)cc1`, which Activity (MDA-MB-361) is on record?
Its Activity is “Active”.

What about the Activity (MCF7 [1]) of the same molecule?
Its Activity is “Dose-dependent effect”.

What about the Activity (SK-BR-3) of the same molecule?
The Activity was “Active”.

What about the Activity (MCF7 [2]) of the same molecule?
Its Activity is “Active”.

What about the Activity (ZR-75-1) of the same molecule?
The Activity was “Active”.

And the Activity (MCF7 [3])?
Its Activity is “Active”.

What about the Activity (MCF-10A) of the same molecule?
The Activity was “Active”.

How did the Activity (MDA-MB-361) turn out when `NS(=O)(=O)Oc1ccc(NC(=O)Nc2ccc(Cl)cc2)cc1` was run?
Its Activity is “Active”.

What about the Activity (MCF7 [1]) of the same molecule?
Its Activity is “Dose-dependent effect”.

And the Activity (SK-BR-3)?
Its Activity is “Active”.

And the Activity (MCF7 [2])?
The Activity was “Active”.

And the Activity (ZR-75-1)?
The Activity was “Active”.

And the Activity (MCF7 [3])?
Its Activity is “Active”.

And the Activity (MCF-10A)?
Its Activity is “Active”.

What does the source list for `NS(=O)(=O)Oc1ccc(NC(=O)NCCc2ccccc2)cc1`?
Activity (MDA-MB-361): Active; Activity (MCF7 [1]): Dose-dependent effect; Activity (SK-BR-3): Active; Activity (MCF7 [2]): Active; Activity (ZR-75-1): Active; Activity (MCF7 [3]): Active; Activity (MCF-10A): Active

`NS(=O)(=O)Oc1ccc(NC(=O)Nc2ccc(Cc3ccccc3)cc2)cc1` was tested. Which Ki (Carbonic anhydrase 9) did it give?
Its Ki is 16 nM.

With `NS(=O)(=O)Oc1ccc(NC(=O)NCCc2cccc3ccccc23)cc1` as the molecule, how does the Ki (Carbonic anhydrase 9) read?
Its Ki is 15 nM.

What does the source list for `NS(=O)(=O)Oc1ccc(NC(=O)Nc2ccc(Oc3ccccc3)cc2)cc1`?
Activity (MDA-MB-361): Active; Activity (MCF7 [1]): Dose-dependent effect; Activity (SK-BR-3): Active; Activity (MCF7 [2]): Active; Activity (ZR-75-1): Active; Activity (MCF7 [3]): Active; Activity (MCF-10A): Active

For `CCOC(=O)c1ccc(NC(=O)Nc2ccc(OS(N)(=O)=O)cc2)cc1`, which Ki (Carbonic anhydrase 9) is on record?
Its Ki is 8 nM.

Which results are given for `NS(=O)(=O)Oc1ccc(NC(=O)Nc2ccc([N+](=O)[O-])cc2)cc1`?
Activity (MDA-MB-361): Active; Activity (MCF7 [1]): Dose-dependent effect; Activity (SK-BR-3): Active; Activity (MCF7 [2]): Active; Activity (ZR-75-1): Active; Activity (MCF7 [3]): Active; Activity (MCF-10A): Active

With `COc1ccc(NC(=O)Nc2ccc(OS(N)(=O)=O)cc2)cc1` as the molecule, how does the Activity (MDA-MB-361) read?
Its Activity is “Active”.

What about the Activity (MCF7 [1]) of the same molecule?
The Activity was “Dose-dependent effect”.

What about the Activity (SK-BR-3) of the same molecule?
The Activity was “Active”.

And the Activity (MCF7 [2])?
The Activity was “Active”.

What about the Activity (ZR-75-1) of the same molecule?
The Activity was “Active”.

What about the Activity (MCF7 [3]) of the same molecule?
The Activity was “Active”.

And the Activity (MCF-10A)?
Its Activity is “Active”.

`CCOC(=O)c1cccc(NC(=O)Nc2ccc(OS(N)(=O)=O)cc2)c1` was tested. Which Ki (Carbonic anhydrase 9) did it give?
The Ki was 12 nM.

For `CCOC(=O)c1ccccc1NC(=O)Nc1ccc(OS(N)(=O)=O)cc1`, which Ki (Carbonic anhydrase 9) is on record?
The Ki was 8 nM.

Which results are given for `CN(C)c1ccc(NC(=O)Nc2ccc(OS(N)(=O)=O)cc2)cc1`?
Activity (MDA-MB-361): Active; Activity (MCF7 [1]): Dose-dependent effect; Activity (SK-BR-3): Active; Activity (MCF7 [2]): Active; Activity (ZR-75-1): Active; Activity (MCF7 [3]): Active; Activity (MCF-10A): Active

How did the Ki (Carbonic anhydrase 9) turn out when `CC(C)(C)OC(=O)N1CCC(NC(=O)Nc2ccc(OS(N)(=O)=O)cc2)CC1` was run?
Its Ki is 7 nM.

`Cc1cc(C)cc(NC(=O)Nc2ccc(OS(N)(=O)=O)cc2)c1` was tested. Which Activity (MDA-MB-361) did it give?
Its Activity is “Active”.

What about the Activity (SK-BR-3) of the same molecule?
The Activity was “Active”.

What about the Activity (MCF7 [2]) of the same molecule?
Its Activity is “Active”.

What about the Activity (ZR-75-1) of the same molecule?
Its Activity is “Active”.

What about the Activity (MCF7 [3]) of the same molecule?
Its Activity is “Active”.

And the Activity (MCF-10A)?
The Activity was “Active”.

What does the source list for `NS(=O)(=O)Oc1ccc(NC(=O)Nc2ccc(F)cc2)cc1`?
Activity (MDA-MB-361): Active; Activity (MCF7 [1]): Dose-dependent effect; Activity (SK-BR-3): Active; Activity (MCF7 [2]): Active; Activity (ZR-75-1): Active; Activity (MCF7 [3]): Active; Activity (MCF-10A): Active
